From ChEMBL document CHEMBL4396929, “Discovery and development of substituted thiadiazoles as inhibitors of Staphylococcus aureus Sortase A” (Bioorg Med Chem, 2019)
Active and inactive are the calls of the source. The rule behind the calls is not given here.

Experiments:
Sortase A [1] = target: T1, Sortase A (Staphylococcus aureus, UniProt Q9S446); test: Inhibition of recombinant Staphylococcus aureus wild type truncated C-terminal His6 tagged Srt A using Abz-Leu-Pro-Glu-Thr-Gly-Lys(Dnp)-NH2 as substrate preincubated for 15 mins followed by substrate addition measured after 60 mins by FRET assay
T1 sequence (Q9S446 whole entry): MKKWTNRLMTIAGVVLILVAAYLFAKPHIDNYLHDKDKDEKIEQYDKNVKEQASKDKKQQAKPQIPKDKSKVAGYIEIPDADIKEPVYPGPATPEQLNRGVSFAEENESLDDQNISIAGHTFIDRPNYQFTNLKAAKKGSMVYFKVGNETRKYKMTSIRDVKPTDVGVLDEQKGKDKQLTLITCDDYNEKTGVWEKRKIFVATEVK

[2] = target: T2, Sortase A (Staphylococcus aureus) (UniProt Q9S446); test: Binding affinity to Staphylococcus aureus SrtA by ligand based 1D CPMG relaxation dispersion NMR analysis
T2 sequence (whole entry): T1 sequence (Q9S446 whole entry)
Summary of the method: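 Ligand-observed 1D NMR: spectrum of ligand alone, then ligand with SrtA, acquired after a delay acting as a T2 filter. Binding is scored as a drop in ligand signal intensity.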

[3] = target: T2, Sortase A (Staphylococcus aureus); test: Inhibition of recombinant Staphylococcus aureus wild type truncated C-terminal His6 tagged Srt A at 200 uM using Abz-Leu-Pro-Glu-Thr-Gly-Lys(Dnp)-NH2 as substrate preincubated for 15 mins followed by substrate addition measured after 60 mins by FRET assay relative to control
Summary of the method: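 FRET read-out: cleavage of the internally quenched substrate relieves Dnp quenching of the Abz fluorophore, and the resulting fluorescence reports SrtA activity. Compound at 200 µM, 15 min preincubation with enzyme. Inhibition reported as mean ± SD, n = 3.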

Sortase A [4] = target: T1, Sortase A; test: Inhibition of recombinant Staphylococcus aureus wild type truncated C-terminal His6 tagged Srt A using Abz-Leu-Pro-Glu-Thr-Gly-Lys(Dnp)-NH2 as substrate preincubated for 30 mins followed by substrate addition measured after 60 mins by FRET assay
Sortase A [5] = target: T1, Sortase A; test: (§1) Inhibition of recombinant Staphylococcus aureus wild type truncated C-terminal His6 tagged Srt A using Abz-Leu-Pro-Glu-Thr-Gly-Lys(Dnp)-NH2 as substrate preincubated for 30 mins followed by substrate addition measured after 60 mins by FRET assay in presence of 0.5 mM reducing agent, DTT
[6] = target: T2, Sortase A (Staphylococcus aureus); test: as §1
[7] = target: T2, Sortase A (Staphylococcus aureus); test: Binding affinity to Staphylococcus aureus 15N-labeled SrtA by protein based 2D SOFAST-HMQC NMR analysis
[8] = target: T2, Sortase A (Staphylococcus aureus); test: Inhibition of recombinant Staphylococcus aureus wild type truncated C-terminal His6 tagged Srt A at 167 uM using Abz-Leu-Pro-Glu-Thr-Gly-Lys(Dnp)-NH2 as substrate preincubated for 15 mins followed by substrate addition measured after 60 mins by FRET assay relative to control
Summary of the method: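 FRET activity assay with an internally quenched substrate. Cleavage by SrtA separates the Abz donor from the Dnp quencher, and the increase in fluorescence is read. Compound at 167 µM with 15 min incubation. Percent inhibition is given as mean ± SD, n = 2.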

[9] = target: T2, Sortase A (Staphylococcus aureus); test: Reversible ligand binding to Staphylococcus aureus SrtA using (Abz-Leu-Pro-Glu-Thr-Gly-Lys(Dnp)-NH2 as substrate by NMR competitive displacement analysis
Summary of the method: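 Ligand-observed CPMG NMR uses a delay acting as a T2 filter. Spectra are taken of the ligand alone, then after SrtA is added, then after a known binder is added to compete for the site. Recovery of the ligand signal marks reversible, competitive binding.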

[10] = target: T2, Sortase A (Staphylococcus aureus); test: Irreversible ligand binding to Staphylococcus aureus SrtA using (Abz-Leu-Pro-Glu-Thr-Gly-Lys(Dnp)-NH2 as substrate by competitive binding based 1D CPMG relaxation dispersion NMR analysis
Summary of the method: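 Ligand-observed CPMG competition: the ligand–SrtA sample is challenged with a known binder for the same site. Signal recovery indicates displacement and reversible binding; no recovery indicates irreversible binding.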

Staphylococcus aureus [11] = test: Growth inhibition of Staphylococcus aureus CCUG 15915 measured after 18 to 24 hrs by broth microdilution assay; assay type: organism-based
Escherichia coli = test: Growth inhibition of Escherichia coli CCUG 17620 measured after 18 to 24 hrs by broth microdilution assay; assay type: organism-based; conditions: in vitro
Staphylococcus aureus [12] = test: Growth inhibition of Staphylococcus aureus CCUG 17621 measured after 18 to 24 hrs by broth microdilution assay; assay type: organism-based
[13] = target: T2, Sortase A (Staphylococcus aureus); test: Inhibition of recombinant Staphylococcus aureus wild type truncated C-terminal His6 tagged Srt A at 200 uM using Abz-Leu-Pro-Glu-Thr-Gly-Lys(Dnp)-NH2 as substrate preincubated for 6.3 hrs followed by substrate addition measured after 60 mins by FRET assay relative to control
[14] = target: T2, Sortase A (Staphylococcus aureus); test: Covalent ligand binding to recombinant Staphylococcus aureus wild type truncated C-terminal His6 tagged SrtA assessed as enzyme modifications by measuring aminothiadiazolyl-thio (+130.96119 Da, +C2HN3S2) and nitrobenzyl-thio (+167.00410, +C7H5NO2S) fragments at 200 uM by LCMS analysis
[15] = target: T2, Sortase A (Staphylococcus aureus); test: Covalent ligand binding to recombinant Staphylococcus aureus wild type truncated C-terminal His6 tagged SrtA assessed as enzyme modifications by measuring nicotinamido-thiadiazolyl thio (+235.98265 Da, +C8H4N4OS2) and nitrobenzyl-thio (+167.00410, +C7H5NO2S) fragments at 200 uM by LCMS analysis

Compound	IC50 (Sortase A [1]) [µM]	Activity [2]	inhibition [3] [%]	also measured
CCSc1c(S)cnn(-c2ccccc2)c1=O	3	–	–	–
CC(=O)Nc1nnc(SCc2ccc([N+](=O)[O-])cc2)s1	127	Active	94	–
N#Cc1ccc(CSc2nnc(N)s2)cc1	–	inactive	2	–
O=[N+]([O-])c1cccc(CSc2nnc(Nc3cccnc3)s2)c1	–	–	37	–
Nc1nnc(SCc2ccc(F)cc2)s1	–	inactive	5	–
Nc1nnc(Sc2ccc([N+](=O)[O-])cc2)s1	–	inactive	35	IC50 (Sortase A [4]): Not Active
O=c1c(O)c(-c2ccc(O)cc2O)oc2cc(O)cc(O)c12 [MORIN]	–	–	–	IC50 (Sortase A [5]): 19 µM
O=[N+]([O-])c1ccc(CSc2nnc(N3CCOCC3)s2)cc1	9	Active	104	–
Nc1nnc(Sc2ccc([N+](=O)[O-])c3nonc23)s1	6 to 6.2	Active	–	inhibition [6]: inactive; Activity [7]: Active; inhibition [8]: 101%; Activity [9]: Active
O=[N+]([O-])c1cccc(CSc2nnc(Br)s2)c1	–	–	19	–
O=C(Nc1nnc(SCc2cccc([N+](=O)[O-])c2)s1)c1ccco1	–	–	6	–
O=C(Nc1nnc(SCc2cccc([N+](=O)[O-])c2)s1)c1cccnc1	–	–	13	–
O=[N+]([O-])c1ccc(CSc2nnc(N3CCNCC3)s2)cc1	71	Active	80	–
O=C(Nc1nnc(SCc2ccc([N+](=O)[O-])cc2)s1)c1ccncc1	42	inactive	99	–
Nc1nnc(Sc2ccccc2)s1	–	inactive	25	–
FC(F)(F)c1ccnc(Sc2nc[nH]n2)n1	19	–	–	–
CC(C)n1c(S)nc2c1c(=O)n(C)c(=O)n2C	50	–	–	Activity [10]: Active
N#Cc1ccccc1CSc1nnc(N)s1	1740	Active	1	MIC (Staphylococcus aureus [11]): > 256 µg/mL; MIC (Escherichia coli): > 256 µg/mL; MIC (Staphylococcus aureus [12]): > 256 µg/mL
O=[N+]([O-])c1cccc(CSc2nnc(N3CCOCC3)s2)c1	–	Active	29	MIC (Staphylococcus aureus [11]): > 256 µg/mL; MIC (Escherichia coli): > 256 µg/mL; MIC (Staphylococcus aureus [12]): > 256 µg/mL
O=C(Nc1nnc(SCc2cccc([N+](=O)[O-])c2)s1)c1ccncc1	–	Active	8	MIC (Staphylococcus aureus [11]): > 256 µg/mL; MIC (Escherichia coli): > 256 µg/mL; MIC (Staphylococcus aureus [12]): > 256 µg/mL
Nc1nnc(SCCc2cccc([N+](=O)[O-])c2)s1	–	inactive	13	–
O=[N+]([O-])c1cccc(CSc2nnc(N3CCNCC3)s2)c1	–	inactive	27	MIC (Staphylococcus aureus [11]): > 256 µg/mL; MIC (Escherichia coli): > 256 µg/mL; inhibition [13]: 38%; MIC (Staphylococcus aureus [12]): > 256 µg/mL
Nc1nnc(SCc2ccccc2)s1	–	inactive	0	–
Nc1nnc(SCc2ccc([N+](=O)[O-])cc2)s1	26	Active	101	MIC (Staphylococcus aureus [11]): > 256 µg/mL; inhibition [6]: inactive; MIC (Escherichia coli): > 256 µg/mL; MIC (Staphylococcus aureus [12]): > 256 µg/mL; Activity [14]: Active
O=C(Nc1nnc(SCc2ccc([N+](=O)[O-])cc2)s1)c1cccnc1	3.8	inactive	100	inhibition [6]: inactive; Activity [15]: Active
Nc1nnc(SCc2cccc([N+](=O)[O-])c2)s1	521	Active	11	MIC (Staphylococcus aureus [11]): > 256 µg/mL; MIC (Escherichia coli): > 256 µg/mL; MIC (Staphylococcus aureus [12]): > 256 µg/mL
CC(=O)Nc1nnc(SCc2cccc([N+](=O)[O-])c2)s1	–	–	18	MIC (Staphylococcus aureus [11]): > 256 µg/mL; MIC (Escherichia coli): > 256 µg/mL; MIC (Staphylococcus aureus [12]): > 256 µg/mL
Nc1nnc(SCc2ccc3ccccc3c2)s1	–	–	13	–
